# Active and inactive are the calls of the source. No cut-off for these calls is given here.
# Legend:
# [1] = molecular target: T1, Ketohexokinase (Homo sapiens, UniProt P50053); assay: Binding affinity to full length recombinant human biotin-labeled KHK by SPR assay
# T1 sequence (P50053 whole entry): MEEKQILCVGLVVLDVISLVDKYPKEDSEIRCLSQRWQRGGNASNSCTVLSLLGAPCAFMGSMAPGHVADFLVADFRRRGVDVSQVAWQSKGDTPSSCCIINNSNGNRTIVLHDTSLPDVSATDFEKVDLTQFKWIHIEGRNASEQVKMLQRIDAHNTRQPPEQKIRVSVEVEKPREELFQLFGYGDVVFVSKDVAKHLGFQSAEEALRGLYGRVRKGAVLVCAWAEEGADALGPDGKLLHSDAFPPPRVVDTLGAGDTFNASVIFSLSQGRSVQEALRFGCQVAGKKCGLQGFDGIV
# Outline: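 Full-length biotinylated KHK captured on a streptavidin sensor (7000-8000 RU). Run buffer was 50 mM HEPES pH 7.4, 150 mM NaCl, 0.01% P20, 500 µM TCEP, 3% DMSO at 25 °C. Eleven 2-fold concentrations from 300 µM top, stop-flow with 60 s association and ≥120 s dissociation. Data double-referenced and DMSO-corrected; KD by steady-state affinity fit, n=1.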
# [2] = molecular target: T1, Ketohexokinase; assay: Inhibition of recombinant human N-terminal His-tagged KHK expressed in Escherichia coli BL21(DE3) using fructose as substrate incubated for 30 mins followed by ATP addition measured for 30 mins by pyruvate kinase-lactate dehydrogenase coupled enzyme assay; conditions: read-out: IC50
# Outline: (§1)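 Thrombin-cleaved (His-tag removed) human or rat KHK at 10 nM, preincubated 30 min at room temperature with compound (11-point series, 2.5% DMSO). Started with 0.2 mM ATP; NADH A340 read kinetically for 30 min. IC50 from nonlinear fit of percent inhibition; mean of replicates.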
# [3] = molecular target: T2, Ketohexokinase (Homo sapiens) (UniProt P50053); assay: Inhibition of recombinant full length human His-tagged KHK expressed in Escherichia coli BL21(DE3) using at 240 uM by 1D NMR-STD spectroscopic method
# T2 sequence (whole entry): T1 sequence (P50053 whole entry)
# Outline: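 Full-length His-tagged human KHK (tag retained) at 5 μM in 50 mM Tris-d, 100 mM NaCl, 2 mM TCEP-d, 5% glycerol-d, pH 7.5, 298 K. AMP-PMP at 240 μM served as positive control. Saturation-transfer difference NMR used 512 scans and 3 s Gaussian on/off-resonance saturation. Binding was called from positive difference signals, with ligands assigned against each fragment's 1D 1H reference spectrum.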
# [4] = Apparent clearance in human liver microsomes; format: ADME, microsome; conditions: read-out: CLH(app)
# [5] = Octanol/water partition coefficient, log D of the compound at pH 7.4 by shake-flask method; format: physicochemical
# Outline: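 LogD measured by shake-flask octanol:water partition at pH 7.4.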
# [6] = molecular target: T3, Ketohexokinase (Rattus norvegicus, UniProt Q02974); assay: Inhibition of recombinant rat N-terminal His-tagged KHK expressed in Escherichia coli BL21(DE3) using fructose as substrate incubated for 30 mins followed by ATP addition measured for 30 mins by pyruvate kinase-lactate dehydrogenase coupled enzyme assay; outline: as §1
# T3 sequence (Q02974 whole entry): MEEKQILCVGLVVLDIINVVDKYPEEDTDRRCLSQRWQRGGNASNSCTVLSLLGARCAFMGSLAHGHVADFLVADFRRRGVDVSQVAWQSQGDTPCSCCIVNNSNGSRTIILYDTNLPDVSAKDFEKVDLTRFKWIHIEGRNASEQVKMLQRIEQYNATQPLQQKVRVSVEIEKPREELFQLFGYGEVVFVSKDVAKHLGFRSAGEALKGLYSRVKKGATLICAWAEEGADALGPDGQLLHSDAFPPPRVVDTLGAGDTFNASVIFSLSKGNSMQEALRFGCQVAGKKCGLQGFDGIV
# [7] = Apparent permeability in RRCK cells by LC-MS/MS analysis; format: ADME, cell-based, Canis lupus familiaris, MDCKII-LE; conditions: dog, MDCK
# [8] = Thermodynamic solubility of compound at pH 7.4; format: physicochemical; conditions: buffer, read-out: Therm_solubility
# Outline: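 Thermodynamic solubility determined at pH 7.4.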
# [9] = Fraction unbound in human plasma at 10 uM measured at 2 to 24 hrs by equilibrium dialysis method; format: ADME, cell-free
# [10] = tested on: Rattus norvegicus; assay: Unbound Cmax in rat at 300 mg/kg, po; format: ADME, organism-based; conditions: in vivo
# Outline: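 Rats given 300 mg/kg orally in 0.25% HPC-SL/0.05% DOSS vehicle. Free plasma concentrations determined; mean ± SD, n = 3 per data point.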
# [11] = Volume of distribution in rat at 1 mg/kg, iv; format: ADME, organism-based; conditions: in vivo
# Outline: (§2)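 Rat PK following a 1 mg/kg intravenous dose; systemic clearance, volume of distribution and effective half-life derived from plasma exposure.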
# [12] = Half life in rat at 1 mg/kg, iv; format: ADME, organism-based; conditions: in vivo; outline: as §2
# [13] = tested on: Rattus norvegicus; assay: Oral bioavailability in rat at 5 mg/kg; format: ADME, organism-based; conditions: in vivo
# [14] = Cmax in rat at 5 mg/kg; format: ADME, organism-based; set-up: dose 5 mg/kg; conditions: in vivo
# [15] = tested on: Rattus norvegicus; assay: AUClast in rat at 5 mg/kg, po; format: ADME, organism-based; set-up: dose 5 mg/kg, route oral, time 0 - last; conditions: in vivo
# [16] = tested on: Rattus norvegicus; assay: Time required for plasma concentration to reach above in vitro rat KHK IC50 in rat at 150 mg/kg, po
# Outline: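 Rats dosed orally at 150 mg/kg as a nanocrystal suspension (1% polyvinylpyrrolidone / 0.025% sodium lauryl sulfate / 1% pluronic).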
# [17] = tested on: Salmonella typhimurium; assay: Genotoxicity in Salmonella typhimurium by Ames test; format: toxicity; conditions: salmonella enterica subsp. enterica serovar typhimurium
# [18] = tested on: HepG2; assay: Cytotoxicity against human HepG2 cells up to 300 uM after 72 hrs; format: cell-based; conditions: hepg2, 72 h
# Outline: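 HepG2 cells incubated with compound at concentrations up to 300 µM for 72 hours to assess toxicity.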
# [19] = tested on: Rattus norvegicus; assay: In vivo inhibition of KHK-C in po dosed Sprague-Dawley rat assessed as decrease in F1P levels in liver administered for 1 hr followed by bolus fructose administration measured 2 mins after iv infusion by LC/MS analysis; format: functional
# Outline: (§3)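 Male Sprague Dawley rats (~200 g, jugular-cannulated) were fasted 16 h and given oral compound as a 0.5% methylcellulose nano-milled suspension. After 1 h they received an i.v. fructose bolus of 500 mg/kg over 20 s, and were decapitated 2 min later. Liver and kidney F1P was quantified by ion-exchange LC/MS/MS against a 13C-xylitol internal standard. ED50 from a four-parameter fit; n = 7-8.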
# [20] = tested on: Rattus norvegicus; assay: In vivo inhibition of KHK-C in po dosed Sprague-Dawley rat assessed as decrease in F1P levels in kidney administered for 1 hr followed by bolus fructose administration measured 2 mins after iv infusion by LC/MS analysis; format: functional; outline: as §3
# [21] = tested on: Rattus norvegicus; assay: In vivo inhibition of fructose metabolism in po dosed Sprague-Dawley rat assessed as increase in plasma fructose level administered for 1 hr followed by oral bolus fructose administration measured after 2 mins by LC/MS analysis; format: functional, organism-based
# Outline: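 Fasted (16 h) non-cannulated male Sprague Dawley rats were dosed orally with compound in a 0.5% methylcellulose nano-milled suspension. One hour later they received 2 g/kg oral fructose. Tail-vein K2EDTA plasma was methanol-extracted with 13C6-fructose internal standard and analysed by HILIC LC-MS/MS; n = 6-8.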
# [22] = molecular target: Voltage-gated inwardly rectifying potassium channel KCNH2 (Homo sapiens, UniProt Q12809); assay: Inhibition of human ERG
# [23] = molecular target: T4, Cytochrome P450 1A2 (Homo sapiens, UniProt P05177); assay: Inhibition of human CYP1A2 at 3 uM; format: ADME
# T4 sequence (P05177 whole entry): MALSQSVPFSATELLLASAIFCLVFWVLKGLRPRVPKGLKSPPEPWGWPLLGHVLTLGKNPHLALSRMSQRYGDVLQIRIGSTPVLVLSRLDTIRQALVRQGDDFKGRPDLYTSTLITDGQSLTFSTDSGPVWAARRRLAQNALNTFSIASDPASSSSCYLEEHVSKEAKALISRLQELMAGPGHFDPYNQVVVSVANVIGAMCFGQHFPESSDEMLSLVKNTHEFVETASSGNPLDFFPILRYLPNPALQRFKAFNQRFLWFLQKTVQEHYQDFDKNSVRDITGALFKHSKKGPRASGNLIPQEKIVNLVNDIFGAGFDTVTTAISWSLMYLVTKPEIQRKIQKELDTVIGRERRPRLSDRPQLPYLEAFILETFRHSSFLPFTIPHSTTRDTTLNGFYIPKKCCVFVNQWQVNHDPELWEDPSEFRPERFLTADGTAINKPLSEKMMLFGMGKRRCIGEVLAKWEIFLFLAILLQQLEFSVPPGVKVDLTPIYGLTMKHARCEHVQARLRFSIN
# [24] = molecular target: Cytochrome P450 2C19 (Homo sapiens, UniProt P33261); assay: Inhibition of human CYP2C19 at 3 uM; format: ADME
# [25] = molecular target: T5, Cytochrome P450 2C8 (Homo sapiens, UniProt P10632); assay: Inhibition of human CYP2C8 at 3 uM; format: ADME
# T5 sequence (P10632 whole entry): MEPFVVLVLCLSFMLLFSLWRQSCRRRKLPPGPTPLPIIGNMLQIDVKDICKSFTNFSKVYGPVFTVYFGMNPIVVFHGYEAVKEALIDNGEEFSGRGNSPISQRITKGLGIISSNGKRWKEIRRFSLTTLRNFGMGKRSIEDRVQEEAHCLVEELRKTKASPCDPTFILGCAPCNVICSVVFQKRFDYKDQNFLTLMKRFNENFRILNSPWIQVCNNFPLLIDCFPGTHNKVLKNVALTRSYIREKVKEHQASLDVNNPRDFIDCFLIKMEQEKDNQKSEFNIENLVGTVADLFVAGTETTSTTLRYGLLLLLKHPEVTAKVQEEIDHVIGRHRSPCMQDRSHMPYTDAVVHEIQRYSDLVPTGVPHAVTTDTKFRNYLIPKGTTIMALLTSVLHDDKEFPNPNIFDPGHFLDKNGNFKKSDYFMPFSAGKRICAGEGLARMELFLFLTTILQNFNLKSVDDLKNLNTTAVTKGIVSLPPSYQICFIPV
# [26] = molecular target: Cytochrome P450 2C9 (Homo sapiens, UniProt P11712); assay: Inhibition of human CYP2C9 at 3 uM; format: ADME
# [27] = molecular target: Cytochrome P450 2D6 (Homo sapiens, UniProt P10635); assay: Inhibition of human CYP2D6 at 3 uM; format: ADME
# [28] = molecular target: Cytochrome P450 3A4 (Homo sapiens, UniProt P08684); assay: Inhibition of human CYP3A4 at 3 uM; format: ADME
# [29] = Apparent clearance in rat liver microsomes; format: ADME, microsome; conditions: read-out: CLH(app)
# [30] = molecular target: T1, Ketohexokinase
# [31] = molecular target: T1, Ketohexokinase; remark: listed apart in the source
# [32] = Rattus norvegicus, Sprague-Dawley
# Chain of Cytochrome P450 3A4 (P08684 whole entry): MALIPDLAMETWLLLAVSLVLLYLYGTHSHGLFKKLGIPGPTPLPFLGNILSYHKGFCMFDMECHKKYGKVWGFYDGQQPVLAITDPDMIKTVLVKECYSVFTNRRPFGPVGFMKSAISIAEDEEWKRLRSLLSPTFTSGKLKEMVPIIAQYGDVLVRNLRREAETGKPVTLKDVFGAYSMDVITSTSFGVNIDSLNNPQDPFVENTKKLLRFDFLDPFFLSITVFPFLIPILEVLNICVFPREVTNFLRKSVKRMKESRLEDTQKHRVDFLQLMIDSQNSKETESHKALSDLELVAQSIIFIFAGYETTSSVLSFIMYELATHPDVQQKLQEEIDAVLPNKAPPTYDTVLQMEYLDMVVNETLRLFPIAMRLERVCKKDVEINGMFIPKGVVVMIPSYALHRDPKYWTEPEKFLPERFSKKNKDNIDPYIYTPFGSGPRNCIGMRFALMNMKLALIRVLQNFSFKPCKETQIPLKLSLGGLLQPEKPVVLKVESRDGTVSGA
# Chain of Voltage-gated inwardly rectifying potassium channel KCNH2 (Q12809 whole entry): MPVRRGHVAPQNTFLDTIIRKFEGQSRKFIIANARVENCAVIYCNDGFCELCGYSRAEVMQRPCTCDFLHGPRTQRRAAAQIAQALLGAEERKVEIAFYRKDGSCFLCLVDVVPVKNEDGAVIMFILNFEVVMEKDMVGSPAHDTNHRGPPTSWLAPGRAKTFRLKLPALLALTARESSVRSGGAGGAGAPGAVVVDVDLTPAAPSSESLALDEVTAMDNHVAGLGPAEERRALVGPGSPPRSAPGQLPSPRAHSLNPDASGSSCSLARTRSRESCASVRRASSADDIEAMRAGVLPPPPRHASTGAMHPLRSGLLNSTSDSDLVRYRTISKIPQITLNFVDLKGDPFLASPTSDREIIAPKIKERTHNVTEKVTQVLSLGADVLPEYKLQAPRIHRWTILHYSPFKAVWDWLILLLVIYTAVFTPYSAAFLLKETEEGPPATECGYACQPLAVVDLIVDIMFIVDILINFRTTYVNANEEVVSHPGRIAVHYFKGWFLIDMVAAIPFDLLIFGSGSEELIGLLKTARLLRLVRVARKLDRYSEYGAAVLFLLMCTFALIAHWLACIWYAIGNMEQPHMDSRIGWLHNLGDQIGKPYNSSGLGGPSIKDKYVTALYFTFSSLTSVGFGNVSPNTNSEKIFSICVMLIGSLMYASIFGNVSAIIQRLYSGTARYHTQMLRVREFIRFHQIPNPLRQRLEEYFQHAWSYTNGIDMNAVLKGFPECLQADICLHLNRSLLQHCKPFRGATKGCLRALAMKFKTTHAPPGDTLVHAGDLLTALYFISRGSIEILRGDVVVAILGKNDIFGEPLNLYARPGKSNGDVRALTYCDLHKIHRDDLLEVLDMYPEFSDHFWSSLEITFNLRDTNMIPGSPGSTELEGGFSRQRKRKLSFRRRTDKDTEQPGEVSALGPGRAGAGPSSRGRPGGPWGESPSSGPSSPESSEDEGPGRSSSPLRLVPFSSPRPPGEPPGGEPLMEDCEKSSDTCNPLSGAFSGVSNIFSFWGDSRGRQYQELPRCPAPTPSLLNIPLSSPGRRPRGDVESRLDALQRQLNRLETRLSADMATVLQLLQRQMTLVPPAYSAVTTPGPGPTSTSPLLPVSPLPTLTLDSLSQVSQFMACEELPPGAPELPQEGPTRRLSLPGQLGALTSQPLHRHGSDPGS
# Chain of Cytochrome P450 2C9 (P11712 whole entry): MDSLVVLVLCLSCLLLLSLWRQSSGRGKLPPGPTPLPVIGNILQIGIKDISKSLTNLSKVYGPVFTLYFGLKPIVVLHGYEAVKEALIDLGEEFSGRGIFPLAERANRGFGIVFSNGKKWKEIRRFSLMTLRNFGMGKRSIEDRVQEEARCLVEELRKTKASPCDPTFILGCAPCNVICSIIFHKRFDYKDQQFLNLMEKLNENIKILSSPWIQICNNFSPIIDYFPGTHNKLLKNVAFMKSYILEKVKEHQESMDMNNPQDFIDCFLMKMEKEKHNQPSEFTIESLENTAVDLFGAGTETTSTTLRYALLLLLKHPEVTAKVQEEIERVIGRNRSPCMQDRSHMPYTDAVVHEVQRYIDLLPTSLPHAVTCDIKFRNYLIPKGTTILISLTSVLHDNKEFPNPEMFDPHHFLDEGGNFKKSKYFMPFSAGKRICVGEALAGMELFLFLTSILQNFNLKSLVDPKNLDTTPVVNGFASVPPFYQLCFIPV
# Chain of Cytochrome P450 2C19 (P33261 whole entry): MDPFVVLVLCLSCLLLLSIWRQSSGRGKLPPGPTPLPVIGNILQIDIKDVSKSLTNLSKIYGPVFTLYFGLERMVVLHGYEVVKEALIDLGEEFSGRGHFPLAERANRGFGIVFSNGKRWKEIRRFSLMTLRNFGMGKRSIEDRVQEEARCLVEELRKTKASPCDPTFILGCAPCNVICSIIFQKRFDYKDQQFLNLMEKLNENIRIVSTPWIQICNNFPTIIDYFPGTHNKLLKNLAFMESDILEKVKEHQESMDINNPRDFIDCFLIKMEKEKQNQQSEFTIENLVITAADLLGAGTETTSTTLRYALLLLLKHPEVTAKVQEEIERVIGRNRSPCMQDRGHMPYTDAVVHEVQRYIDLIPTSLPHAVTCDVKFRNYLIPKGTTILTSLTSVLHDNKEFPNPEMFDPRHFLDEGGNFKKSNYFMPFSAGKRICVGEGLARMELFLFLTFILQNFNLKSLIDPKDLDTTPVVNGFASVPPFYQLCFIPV
# Chain of Cytochrome P450 2D6 (P10635 whole entry): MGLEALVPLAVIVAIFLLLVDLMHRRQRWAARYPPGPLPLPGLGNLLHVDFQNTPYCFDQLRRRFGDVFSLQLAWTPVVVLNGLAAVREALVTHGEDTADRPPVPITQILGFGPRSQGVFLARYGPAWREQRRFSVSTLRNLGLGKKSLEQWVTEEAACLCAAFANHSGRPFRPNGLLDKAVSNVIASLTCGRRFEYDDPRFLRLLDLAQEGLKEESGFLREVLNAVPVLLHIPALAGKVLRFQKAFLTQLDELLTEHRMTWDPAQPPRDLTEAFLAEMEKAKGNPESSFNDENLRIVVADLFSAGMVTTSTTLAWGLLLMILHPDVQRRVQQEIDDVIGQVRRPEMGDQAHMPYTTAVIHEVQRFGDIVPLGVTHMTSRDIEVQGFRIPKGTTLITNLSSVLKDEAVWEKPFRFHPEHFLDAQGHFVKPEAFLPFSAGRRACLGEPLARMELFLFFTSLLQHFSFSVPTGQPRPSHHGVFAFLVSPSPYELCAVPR
smiles,measurement,setting,value
Cc1cc(C)c(C#N)c(N2CCOCC2)n1,Kd,[1],62000 nM
same,IC50,[2],319000 nM
same,inhibition,[3],Active
C[C@]1(O)CCN(c2nc(N3CCN(CCO)CC3)cc(C(F)(F)F)c2C#N)C1,IC50,[2],1030 nM
same,microsomal CLint,[4],14 µL/min/mg
same,logD,[5],2.2
C[C@]1(O)CCN(c2c(C#N)c(C(F)(F)F)nc3cc[nH]c23)C1,IC50,[2],670 nM
same,IC50,[6]; read-out: IC50,640 nM
same,microsomal CLint,[4],< 8 µL/min/mg
same,logD,[5],2.2
same,Papp,[7],14 ×10⁻⁶ cm/s
same,solubility thermodynamic,[8],147 µM
same,fraction unbound at 10 µM,[9],0.032
same,fCmax,[10],1.3 µM
C[C@]1(O)CCN(c2nc(N3C[C@H](O)[C@@H](O)C3)cc(C(F)(F)F)c2C#N)C1,IC50,[6]; read-out: IC50,340 nM
same,IC50,[6]; read-out: pIC50 (converted),501 nM
same,microsomal CLint,[4],< 8 µL/min/mg
same,logD,[5],2.2
same,Papp,[7],3.5 ×10⁻⁶ cm/s
same,solubility thermodynamic,[8],503 µM
same,fraction unbound at 10 µM,[9],0.13
same,Vd,[11],1.38 L/kg
same,half-life,[12],1.2 h
same,F,[13],45%
same,Cmax,[14],2940 ng/mL
same,AUClast,[15],14500 ng·h/mL
same,Time,[16],14 h
same,Activity,[17],Non-Toxic
same,Activity,[18],Non-Toxic
same,inhibition,[19],Dose-dependent effect
same,pED50,[19],1.48
same,ED50,[19]; [32],30 mg/kg
same,inhibition,[20],Dose-dependent effect
same,pED50,[20],1.2
same,ED50,[20]; [32],15.7 mg/kg
same,inhibition,[21],Dose-dependent effect
same,inhibition (INH),[22],Not Active
same,inhibition (INH),[23],Not Active
same,inhibition (INH),[24],Not Active
same,inhibition (INH),[25],Not Active
same,inhibition (INH),[26],Not Active
same,inhibition (INH),[27],Not Active
same,inhibition (INH),[28],Not Active
same,microsomal CLint,[29],< 8 µL/min/mg
same,IC50,[30],316 nM
same,IC50,[31],390 nM
N#Cc1cc(F)c(N)nc1Cl,Kd,[1],103000 nM
same,IC50,[2],> 500000 nM
same,inhibition,[3],Active
